Laboratory results taken from paper PMC3972499 (Scientific Reports, 2014).
“Also recorded” adds a separate entry of the source. Positions of bridges follow the written chain, without caps; N, C: chain ends. Residues, ends and D or L forms follow the SMILES beside them.

Tests used:
[1] = test system: m1.5-2 chimera (hNav1.5 with DIII/S3–S4 of hNav1.7); assay: Whole-cell patch clamp, HEK293 cells, chimera M1.5-2; type: cell-based, human; conditions: read-out: estimated IC50, room temperature, data points mean ± S.E., 3–5 cells
[2] = test system: m1.7-1 chimera (hNav1.7 with DII/S3–S4 of hNav1.5); assay: Whole-cell patch clamp, HEK293 cells, chimera M1.7-1; type: cell-based, human; conditions: read-out: estimated IC50, room temperature, data points mean ± S.E., 3–5 cells
[3] = test system: hNav1.5 chimeras with S3–S4 fragments replaced by those from hNav1.7; assay: Loss-of-function assay, whole-cell patch clamp, hNav1.5 chimeras; type: cell-based, human; conditions: 1 μM, HEK293
[4] = test system: hNav1.7 chimeras with S3–S4 fragments replaced by those from hNav1.5; assay: Gain-of-function assay, whole-cell patch clamp, hNav1.7 chimeras; type: cell-based, human; conditions: 1 μM, HEK293
[5] = test system: m1.7-4 chimera (hNav1.7 with DII + DIII + DIV S3–S4 of hNav1.5); assay: Whole-cell patch clamp, HEK293 cells, chimera M1.7-4; type: cell-based, human; conditions: read-out: estimated IC50, room temperature, data points mean ± S.E., 3–5 cells
WT-rNav1.3 = assay: Whole-cell patch clamp, WT-rNav1.3; type: cell-based; conditions: 50 μM SSCM-1
How it was run: (§1)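 Whole-cell recording at room temperature. Peptide stock was 1 mM in double-distilled water, stored in aliquots at −20°C, then diluted to the stated test concentration.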

[6] = test system: M1.4-1 chimera (rNav1.4 with DII/S3–S4 of hNav1.5); assay: Gain-of-function assay, whole-cell patch clamp, chimera M1.4-1; type: cell-based
WT-rNav1.4 = assay: Whole-cell patch clamp, WT-rNav1.4; type: cell-based; conditions: 50 μM SSCM-1
How it was run: as §1

[7] = test system: M1.5-5 chimera (hNav1.5 with DII/S3–S4 of rNav1.4); assay: Loss-of-function assay, whole-cell patch clamp, chimera M1.5-5; type: cell-based; conditions: 50 μM SSCM-1
wild type hNav1.5 = wild type hNav1.5 (Homo sapiens, UniProt Q14524); assay: Whole-cell patch clamp, HEK293 cells, wild type hNav1.5; type: cell-based
How it was run: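 HEK293 cells expressing hNav1.5, grown in DMEM with 10% FBS (5% CO2, 37°C). Pipette solution: 140 mM CsF, 10 mM NaCl, 1 mM EGTA, 10 mM HEPES, pH 7.3. Bath solution: 140 mM NaCl, 3 mM KCl, 1 mM MgCl2, 1 mM CaCl2, 10 mM HEPES, pH 7.3. Run at room temperature. Peptide stock 1 mM in ddH2O. Concentration–response curves used points as mean ± S.E. from 3–5 cells.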

[8] = test system: TTX-R currents expressed on DRG cells; assay: Whole-cell patch clamp, TTX-R currents on DRG cells; type: cell-based; conditions: 10 μM SSCM-1, containing 200 μM TTX

Chain of wild type hNav1.5 (Q14524 whole entry): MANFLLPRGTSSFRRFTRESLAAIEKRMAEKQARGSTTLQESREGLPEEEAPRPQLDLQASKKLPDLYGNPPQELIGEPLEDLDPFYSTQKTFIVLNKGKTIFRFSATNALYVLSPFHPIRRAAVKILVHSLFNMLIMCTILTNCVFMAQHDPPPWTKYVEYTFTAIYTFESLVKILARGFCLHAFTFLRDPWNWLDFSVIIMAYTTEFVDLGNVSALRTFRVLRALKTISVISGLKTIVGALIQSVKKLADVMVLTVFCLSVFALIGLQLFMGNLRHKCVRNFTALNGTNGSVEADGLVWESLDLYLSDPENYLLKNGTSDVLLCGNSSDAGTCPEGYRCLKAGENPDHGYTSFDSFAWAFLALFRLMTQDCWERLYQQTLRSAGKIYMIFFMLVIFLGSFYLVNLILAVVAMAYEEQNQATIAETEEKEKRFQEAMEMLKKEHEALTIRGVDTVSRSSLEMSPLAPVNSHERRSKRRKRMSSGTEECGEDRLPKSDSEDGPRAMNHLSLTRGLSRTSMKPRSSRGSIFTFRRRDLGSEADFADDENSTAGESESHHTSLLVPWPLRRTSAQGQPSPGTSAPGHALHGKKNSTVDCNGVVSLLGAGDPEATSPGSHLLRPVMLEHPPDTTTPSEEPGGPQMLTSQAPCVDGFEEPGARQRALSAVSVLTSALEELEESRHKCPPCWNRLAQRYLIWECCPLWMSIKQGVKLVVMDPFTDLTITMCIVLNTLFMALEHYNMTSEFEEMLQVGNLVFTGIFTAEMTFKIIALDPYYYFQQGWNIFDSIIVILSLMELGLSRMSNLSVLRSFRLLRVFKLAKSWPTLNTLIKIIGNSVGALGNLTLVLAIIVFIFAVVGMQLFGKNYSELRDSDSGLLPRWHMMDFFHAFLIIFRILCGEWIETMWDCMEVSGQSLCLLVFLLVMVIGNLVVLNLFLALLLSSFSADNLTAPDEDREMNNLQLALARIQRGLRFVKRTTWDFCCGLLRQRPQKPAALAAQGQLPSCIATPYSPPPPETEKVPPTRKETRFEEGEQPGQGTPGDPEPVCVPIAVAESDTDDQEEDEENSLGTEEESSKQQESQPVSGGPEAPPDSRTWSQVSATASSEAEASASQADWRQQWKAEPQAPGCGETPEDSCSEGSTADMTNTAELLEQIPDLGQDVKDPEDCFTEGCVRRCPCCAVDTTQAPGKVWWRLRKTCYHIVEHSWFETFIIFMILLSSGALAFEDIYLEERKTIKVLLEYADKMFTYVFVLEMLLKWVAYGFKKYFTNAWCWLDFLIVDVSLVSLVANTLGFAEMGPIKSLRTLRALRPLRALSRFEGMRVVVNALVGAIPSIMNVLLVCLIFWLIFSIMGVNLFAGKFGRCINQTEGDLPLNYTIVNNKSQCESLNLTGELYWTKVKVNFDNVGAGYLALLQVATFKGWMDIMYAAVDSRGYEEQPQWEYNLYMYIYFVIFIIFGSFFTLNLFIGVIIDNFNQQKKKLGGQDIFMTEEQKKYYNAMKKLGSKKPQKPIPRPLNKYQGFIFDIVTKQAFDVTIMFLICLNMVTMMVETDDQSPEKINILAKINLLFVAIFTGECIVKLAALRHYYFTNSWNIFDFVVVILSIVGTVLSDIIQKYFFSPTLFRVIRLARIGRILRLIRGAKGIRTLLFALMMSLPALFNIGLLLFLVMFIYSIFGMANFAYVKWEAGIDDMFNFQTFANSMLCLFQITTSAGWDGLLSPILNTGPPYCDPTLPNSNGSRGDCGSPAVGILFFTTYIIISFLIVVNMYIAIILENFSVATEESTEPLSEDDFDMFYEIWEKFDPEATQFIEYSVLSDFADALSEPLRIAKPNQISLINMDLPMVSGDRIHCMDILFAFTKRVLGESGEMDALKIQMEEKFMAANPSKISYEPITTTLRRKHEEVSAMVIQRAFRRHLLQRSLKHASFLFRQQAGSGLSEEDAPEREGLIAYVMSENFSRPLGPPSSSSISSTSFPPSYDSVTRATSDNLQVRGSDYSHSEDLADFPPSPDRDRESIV

| SMILES | IC50 [1] | IC50 [2] | Sensitivity to JZTX-III inhibition of hNav1.5 chimeras [3] | Sensitivity to JZTX-III of hNav1.7 chimeras [4] | IC50 [5] | inhibitory effect on rNav1.3 currents, in words (WT-rNav1.3) | inhibition of chimera M1.4-1 currents ([6]; 50 μM SSCM-1) | inhibitory effect on chimeric rNav1.4 (M1.4-1) currents, in words ([6]; gain-of-function) | inhibitory effect on rNav1.4 currents, in words (WT-rNav1.4) | inhibition of chimera M1.5-5 currents [7] | IC50 (wild type hNav1.5) | inhibition at 10 µM (wild type hNav1.5; HEK293, read-out: inhibition of wild type hNav1.5 currents) | inhibition of TTX-R currents, in words [8] |
| --- | --- | --- | --- | --- | --- | --- | --- | --- | --- | --- | --- | --- | --- |
| CC(C)[C@H](NC(=O)[C@H](C)NC(=O)[C@@H]1CSSC[C@@H]2NC(=O)[C@@H]3CCCN3C(=O)[C@@H]3CCCN3C(=O)[C@H](CCCCN)NC(=O)CNC(=O)[C@H](CCCNC(=N)N)NC(=O)CNC(=O)[C@@H]3CSSC[C@H](NC(=O)[C@H](C)NC(=O)[C@H](Cc4ccc(O)cc4)NC(=O)CNC(=O)[C@H](CCCCN)NC(=O)[C@H](CSSC[C@H](NC(=O)[C@H](CCC(=O)O)NC(=O)CNC(=O)[C@@H](N)CC(=O)O)C(=O)NCC(=O)NCC(=O)N[C@@H](Cc4ccccc4)C(=O)N[C@@H](Cc4c[nH]c5ccccc45)C(=O)N[C@@H](Cc4c[nH]c5ccccc45)C(=O)N[C@@H](CCCCN)C(=O)N3)NC2=O)C(=O)N[C@@H](CO)C(=O)N[C@@H](CCCCN)C(=O)N[C@@H]([C@@H](C)O)C(=O)N[C@@H](Cc2c[nH]c3ccccc23)C(=O)NCC(=O)N[C@@H](Cc2c[nH]c3ccccc23)C(=O)N1)C(=O)N[C@@H](CCC(=O)O)C(=O)N[C@@H](C)C(=O)N1CCC[C@H]1C(=O)O [JZTX-III, jingzhaotoxin-III] (H-DGECGGFWWKCGRGKPPCCKGYACSKTWGWCAVEAP-OH; disulfide 4-19, 11-24, 18-31; N-terminus and C-terminus assumed) | 1050 nM | 736 nM | lost its sensitivity to JZTX-III inhibition | gained partial sensitivity to JZTX-III | 476 nM | – | – | – | – | – | – | – | – |
| CC[C@H](C)[C@H](NC(=O)CNC(=O)[C@@H](NC(=O)[C@H](CCCNC(=N)N)NC(=O)[C@@H](NC(=O)[C@H](CO)NC(=O)[C@H](CC(N)=O)NC(=O)[C@H](CCCCN)NC(=O)[C@H](Cc1ccc(O)cc1)NC(=O)[C@H](CCCCN)NC(=O)[C@@H](N)CCSC)[C@@H](C)O)C(C)C)C(=O)N[C@@H](CC(=O)O)C(=O)N[C@H](C(=O)NCC(=O)N[C@@H](CO)C(=O)N[C@H](C(=O)N[C@@H](CCC(=O)O)C(=O)N[C@@H](CC(C)C)C(=O)N[C@@H](CCC(=O)O)C(=O)N[C@@H](CC(C)C)C(=O)N[C@@H](CCC(N)=O)C(=O)N[C@@H](CCSC)C(=O)N[C@@H](CC(N)=O)C(=O)N[C@@H](CCCNC(=N)N)C(=O)N[C@@H](CCCNC(=N)N)C(=O)N[C@@H](Cc1ccc(O)cc1)C(=O)O)[C@@H](C)CC)[C@@H](C)O [SSCM-1, Screened-Sodium-Channel-Interacting peptide-1] (H-MKYKNSTRVGIDTGSIELELQMNRRY-OH) | – | – | – | – | – | subtle inhibitory activity; also recorded: almost no detectable inhibitory effect | 15% | a detectable inhibitory effect | subtle inhibitory activity; also recorded: almost no detectable inhibitory effect | about 15% | ~2880 nM | > 90% | subtle inhibitory activity; also recorded: could not inhibit TTX-R currents |
